Test results reported in ChEMBL document CHEMBL1123260 (J Med Chem, 1986).
Values joined by “and” are separate entries in the source; they are usually repeats but may differ in a detail not shown here. Identical values can stand only once.

How the values were obtained:
Phosphodiesterase 3 = Phosphodiesterase 3 (Homo sapiens, UniProt Q14432+Q13370); test: Inhibition of cardiac PDE 3 (phosphodiesterase III); format: protein assay, Canis lupus familiaris
Canis familiaris [1] = test: Percent change in myocardial contractility (LV dp/dt) before beta-blockade in anesthetized dogs at 0.03 mg/kg; format: functional, Canis lupus familiaris, Myocardium
Method in brief: (§1)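 Anesthetized dogs: 30 min control recording before dosing. Drug dissolved in 0.9% saline or dilute HCl or NaOH (0.1 or 1.0 N), then made to volume with saline. Given iv (0.1 mL/kg over 1 min), cumulative doses at half-log intervals, 10–30 min between doses to reach steady state. One compound per animal. Inotropy taken as change in LV dP/dtmax from preceding baseline. Values are mean ± SEM or the mean of two experiments.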

Canis familiaris [2] = test: Positive inotropic effects in anesthetized dogs; format: functional; conditions: Canis lupus familiaris; method in brief: as §1
Canis familiaris [3] = test: (§2) Percent change in mean arterial blood pressure (MABP) before beta-blockade in anesthetized dogs at 0.03 mg/kg; format: functional, Canis lupus familiaris; method in brief: as §1
Canis familiaris [4] = test: as §2; format: functional, Canis lupus familiaris; method in brief: as §1; remark: listed apart in the source
Canis familiaris [5] = test: (§3) Percent change in heart rate (HR) before beta-blockade in anesthetized dogs at 0.03 mg/kg; format: functional, Canis lupus familiaris; method in brief: as §1
Canis familiaris [6] = test: as §3; format: functional, Canis lupus familiaris; method in brief: as §1; remark: listed apart in the source
Canis familiaris [7] = test: Cardiovascular effects in anesthetized dogs; format: functional; conditions: Canis lupus familiaris; method in brief: as §1
Canis familiaris [8] = test: Effective dose in anesthetized dogs; format: functional; conditions: Canis lupus familiaris; method in brief: as §1
Canis familiaris [9] = test: (§4) Percent change in total peripheral resistance (TPR) before beta-blockade in anesthetized dogs at 0.03 mg/kg; format: functional, Canis lupus familiaris; method in brief: as §1
Canis familiaris [10] = test: (§5) Percent change in mean arterial blood pressure (MABP) before beta-blockade in anesthetized dogs at 0.01 mg/kg; format: functional, Canis lupus familiaris; method in brief: as §1
Canis familiaris [11] = test: (§6) Percent change in heart rate (HR) before beta-blockade in anesthetized dogs at 0.11 mg/kg; format: functional, Canis lupus familiaris; method in brief: as §1
Canis familiaris [12] = test: (§7) Percent change in myocardial contractility (LV dp/dt) before beta-blockade in anesthetized dogs at 0.01 mg/kg; format: functional, Canis lupus familiaris, Myocardium; method in brief: as §1
Canis familiaris [13] = test: (§8) Percent change in forelimb vascular resistance (FVR) after beta-blockade in anesthetized dogs 0.03 mg/kg; format: functional, Canis lupus familiaris
Method in brief: (§9)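 Anesthetized dogs given β-adrenoceptor blockade (nadolol, 1 mg/kg iv) before the test agent. Drug dissolved in saline or dilute HCl/NaOH and given iv as cumulative 1-min doses, 10–30 min apart. Forelimb vascular resistance recorded as percent change from control. Values are mean ± SEM (n = 4-5) or the mean of two determinations, with significance set at p < 0.05.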

Canis familiaris [14] = test: (§10) Percent change in heart rate (HR) before beta-blockade in anesthetized dogs at 0.01 mg/kg; format: functional, Canis lupus familiaris; method in brief: as §1
Canis familiaris [15] = test: (§11) Percent change in forelimb vascular resistance (FVR) after beta-blockade in anesthetized dogs 0.11 mg/kg; format: functional, Canis lupus familiaris; method in brief: as §9
Canis familiaris [16] = test: as §5; format: functional, Canis lupus familiaris; method in brief: as §1; remark: listed apart in the source
Canis familiaris [17] = test: as §10; format: functional, Canis lupus familiaris; method in brief: as §1; remark: listed apart in the source
Canis familiaris [18] = test: as §11; format: functional, Canis lupus familiaris; method in brief: as §9; remark: listed apart in the source
Canis familiaris [19] = test: (§12) Percent change in mean arterial blood pressure (MABP) before beta-blockade in anesthetized dogs at 0.11 mg/kg; format: functional, Canis lupus familiaris; method in brief: as §1
Canis familiaris [20] = test: Percent change in total peripheral resistance (TPR) before beta-blockade in anaesthetized dogs at 0.11 mg/kg; format: functional, Canis lupus familiaris; method in brief: as §1
Canis familiaris [21] = test: as §6; format: functional, Canis lupus familiaris; method in brief: as §1; remark: listed apart in the source
Canis familiaris [22] = test: as §4; format: functional, Canis lupus familiaris; method in brief: as §1; remark: listed apart in the source
Canis familiaris [23] = test: Percent change in forelimb vascular resistance (FVR) after beta-blockade in anesthetized dogs 0.01 mg/kg; format: functional, Canis lupus familiaris; method in brief: as §9
Canis familiaris [24] = test: as §7; format: functional, Canis lupus familiaris, Myocardium; method in brief: as §1; remark: listed apart in the source
Canis familiaris [25] = test: Percent change in myocardial contractility (LV dp/dt) before beta-blockade in anesthetized dogs at 0.11 mg/kg; format: functional, Canis lupus familiaris, Myocardium; method in brief: as §1
Canis familiaris [26] = test: (§13) Percent change in total peripheral resistance (TPR) before beta-blockade in anesthetized dogs at 0.01 mg/kg; format: functional, Canis lupus familiaris; method in brief: as §1
Canis familiaris [27] = test: as §13; format: functional, Canis lupus familiaris; method in brief: as §1; remark: listed apart in the source
Canis familiaris [28] = test: Percent change in total peripheral resistance (TPR) before beta-blockade in anesthetized dogs at 0.11 mg/kg; format: functional, Canis lupus familiaris; method in brief: as §1
Canis familiaris [29] = test: as §8; format: functional, Canis lupus familiaris; method in brief: as §9; remark: listed apart in the source
Canis familiaris [30] = test: as §12; format: functional, Canis lupus familiaris; method in brief: as §1; remark: listed apart in the source
Canis familiaris [31] = test: Percent change in forelimb vascular resistance (FVR)in anesthetized dogs after beta-blockade at 0.01 mg/kg; format: functional, Canis lupus familiaris; method in brief: as §9

With `Oc1cc2c(nn1)-c1ccc(-n3ccnc3)cc1C2` the IC50 (Phosphodiesterase 3) was 1600 nM.

With `CC1CC(O)=NN=C1c1ccc(-n2ccnc2)cc1` (stereo not drawn) [CI-930] the “Change in LV dp/dt” value (Canis familiaris [1]) was 76% and 47%, the ED50 (Canis familiaris [2]) was 0.013 mg/kg and the “Change in MABP” value (Canis familiaris [3]) was -7.5%. The “Change in MABP” value (Canis familiaris [4]) was -5%, the “Change in heart rate” value (Canis familiaris [5]) was 11% and the “Change in heart rate” value (Canis familiaris [6]) was 7%.

`CCC(=O)Nc1ccc2c(c1)CC1CC(=O)NN=C21` (stereo not drawn) was tested, and the ED50 (Canis familiaris [7]) was 0.0104 mg/kg.

With `CN1N=C2c3ccc(-n4ccnc4)cc3CC2CC1=O` (stereo not drawn) the ED50 (Canis familiaris [8]) was 1 mg/kg.

With `O=C1CC2Cc3cc(-n4ccnc4)ccc3C2=NN1` (stereo not drawn) the “Change in TPR” value (Canis familiaris [9]) was -23%, the “Change in MABP” value (Canis familiaris [10]) was 0% and the “Change in heart rate” value (Canis familiaris [11]) was 12%. For the same compound, the “Change in LV dp/dt” value (Canis familiaris [12]) was 11%, the “Change in FVR” value (Canis familiaris [13]) was -22.5% and the IC50 (Phosphodiesterase 3) was 1800 nM. The ED50 (Canis familiaris [2]) was 0.023 mg/kg, the “Change in heart rate” value (Canis familiaris [14]) was 0% and the “Change in FVR” value (Canis familiaris [15]) was -34.5%. The “Change in MABP” value (Canis familiaris [16]) was -2%, the “Change in MABP” value (Canis familiaris [3]) was -7% and the “Change in heart rate” value (Canis familiaris [17]) was 3%. The “Change in FVR” value (Canis familiaris [18]) was -31%, the “Change in MABP” value (Canis familiaris [19]) was -18% and the “Change in TPR” value (Canis familiaris [20]) was -33.5%. For the same compound, the “Change in heart rate” value (Canis familiaris [21]) was 5%, the “Change in MABP” value (Canis familiaris [4]) was -3% and the “Change in TPR” value (Canis familiaris [22]) was -22.5%. The “Change in FVR” value (Canis familiaris [23]) was -7.5%, the “Change in LV dp/dt” value (Canis familiaris [24]) was 18% and the “Change in LV dp/dt” value (Canis familiaris [25]) was 106% and 57%. The “Change in TPR” value (Canis familiaris [26]) was -12%, the “Change in TPR” value (Canis familiaris [27]) was -8.5% and the “Change in heart rate” value (Canis familiaris [5]) was 4%. The “Change in TPR” value (Canis familiaris [28]) was -39%, the “Change in FVR” value (Canis familiaris [29]) was -1.5% and the “Change in heart rate” value (Canis familiaris [6]) was 2%. For the same compound, the “Change in MABP” value (Canis familiaris [30]) was -18% and the “Change in FVR” value (Canis familiaris [31]) was -1.5%.
